Source: PubChem
SENP7 inh = inhibitors of human SENP7 protease; Q9BQF6; recombinant SENP7, Z-RLRGG-aminoluciferin luminescence, 40 min; inhibition, % at 5 µM; hit rate 1.5% among 330,000; AID 434973;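 active = inhibition above about 50% at the single test dose, limit read from the data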
HSP90 inh = blocks HSP90-mediated luciferase refolding in reticulocyte lysate. Rabbit reticulocyte lysate, luciferase refolding luminescence, 3 h. inhibition, % at 5.6 µM. hit rate 0.91% among 290,000;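 active = inhibition above the screen-wide mean plus 3 SD, computed separately per campaign, cut at about 16% in these data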;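 also: inhibitors lower the luminescence because luciferase stays unfolded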
SENP8 block-1 = blocks human SENP8 cleavage of Nedd8 substrate; Q96LD8; recombinant SENP8, Nedd8 substrate fluorescence; inhibition, % at 20 µM; hit rate 0.64% among 360,000; AID 602440; in the data active = inhibition mostly above about 40%, no sharp cut-off; inactive = mostly below about 27%
Target sequence (Q96LD8 whole entry, looked up): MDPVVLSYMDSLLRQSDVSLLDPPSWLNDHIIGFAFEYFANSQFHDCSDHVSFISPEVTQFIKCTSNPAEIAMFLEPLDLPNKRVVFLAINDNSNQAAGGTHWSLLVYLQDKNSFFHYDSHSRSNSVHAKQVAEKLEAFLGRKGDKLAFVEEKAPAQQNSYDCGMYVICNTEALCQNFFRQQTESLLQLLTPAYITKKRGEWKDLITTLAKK
SENP1 inh = blocks the human SENP1 SUMO protease catalytic domain; Q9P0U3; recombinant SENP1 catalytic domain, CyPet-SUMO1-YPet FRET cleavage; inhibition, % at 10 µM; hit rate 0.21% among 360,000; AID 624204;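 active = inhibition at least 30% at 10 µM, raw YFP signal under a set limit, fluorescence ratio 0.5 to 1.5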
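Test system: human SENP1 catalytic domain; medium: Tris pH 8 buffer plus EDTA, NaCl, BME, BSA, NP40, catalase; incubation: 50 min reaction at room temperature; technique: FRET, CFP and YFP emission; controls: no-enzyme low control and enzyme-plus-DMSO high control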
SENP8 block-2 = inhibitors of human SENP8 protease; purified SENP8, Z-RLRGG-aminoluciferin cleavage, luminescence; AID 2540; hit rate 1.2% among 330,000; Q96LD8; inhibition, % at 10 µM; in the data active = inhibition above about 50%
SENP6 block = blocks the human protease SENP6. Recombinant SENP6 catalytic domain, aminoluciferin luminescence. Q9GZR1. inhibition, % at 10 µM. hit rate 1.8% among 330,000;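 active = inhibition above about 50% at the single tested dose, limit read from the data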
Target sequence (Q9GZR1 628-1112 limits assumed): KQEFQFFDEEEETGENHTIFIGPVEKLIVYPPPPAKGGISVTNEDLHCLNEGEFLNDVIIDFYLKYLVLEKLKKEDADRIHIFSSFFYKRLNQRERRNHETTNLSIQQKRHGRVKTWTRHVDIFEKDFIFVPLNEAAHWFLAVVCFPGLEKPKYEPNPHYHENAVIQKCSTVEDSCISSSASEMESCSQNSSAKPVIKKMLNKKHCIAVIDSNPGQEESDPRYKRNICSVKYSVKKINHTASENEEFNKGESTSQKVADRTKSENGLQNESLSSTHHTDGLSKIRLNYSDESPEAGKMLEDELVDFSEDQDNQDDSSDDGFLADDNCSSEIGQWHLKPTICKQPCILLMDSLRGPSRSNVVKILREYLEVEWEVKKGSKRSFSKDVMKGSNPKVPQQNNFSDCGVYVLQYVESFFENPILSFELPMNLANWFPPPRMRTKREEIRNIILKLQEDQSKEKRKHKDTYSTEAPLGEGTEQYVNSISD
SENP8 inh conf = SENP8 (human) inhibition, single concentration confirmation. shares compounds with SENP8 block-1. purified SENP8, Nedd8-AMC/pro-Nedd8 cleavage fluorescence, 30 min. inhibition, % at 25 µM. hit rate 15% among 1,400. AID 624319; in the data active = inhibition mostly above about 39%, no sharp cut-off; inactive = mostly below about 34%
Each line names hits and unclear results; the compound was inactive in the other large screens (follow-up assays come after a bar, where shown). In the library only some 2.9% were active in any assay of this set; here they are far more common.

CCOc1ccc(-c2noc(-c3cccnc3)n2)cc1OC	none
Cc1cccc(NC(=O)CCOc2ccccc2)c1	SENP8 block-1 40 | SENP8 inh conf inactive
Cc1cc([N+](=O)[O-])nn1CCCC(=O)N1CCN(c2ccccc2)CC1	SENP8 block-1 41 | SENP8 inh conf inactive
COc1ccc(CNC(=O)Cn2ccc(N)nc2=O)cc1	SENP8 block-1 45.3 (no result: HSP90 inh) | SENP8 inh conf inactive
CC1=NN(c2cccc([N+](=O)[O-])c2)C(=O)C1	none
O=C(O)CN(C1CCCCC1)S(=O)(=O)c1ccc(F)cc1	none
COC(=O)CSc1nccc(C)n1	none
CCC(C)[C@H](NC(=O)Nc1cccc(Cl)c1)C(=O)O (stereo not given in full)	SENP8 block-1 48 | SENP8 inh conf inactive
Cc1ccc(C)c(NC(=S)c2nc3ccccc3s2)c1	none
CCOc1cc(/C=C2/SC(=S)N(CC(=O)O)C2=O)ccc1OC(=O)c1cccs1	none
CCn1c2ccccc2c2nnc(NN)nc21	none
COc1ccc(CCN2C(=O)C3CC(C)=C(C)CC3C2=O)cc1OC (stereo not given)	none
Cc1nc2ccc(NC(=O)c3cc([N+](=O)[O-])cc([N+](=O)[O-])c3Cl)cc2s1	SENP8 block-1 41 (no result: SENP7 inh, SENP8 block-2, SENP6 block) | SENP8 inh conf inactive
CCOc1cc(/C=C2/SC(=Nc3ccccc3)N(Cc3cccnc3)C2=O)ccc1OCC#N	SENP8 block-1 40 | SENP8 inh conf inactive
CCOC(=O)C1=C[C@@H](C2CCCCC2)N(S(=O)(=O)c2ccc([N+](=O)[O-])cc2)[C@H]1c1ccccc1	none (no result: SENP7 inh, HSP90 inh, SENP8 block-2, SENP6 block)
CCCc1nc2ccccc2n1CCOc1ccccc1	SENP8 block-1 42.2 | SENP8 inh conf inactive
O=C(Cn1cnc2ccccc2c1=O)Nc1nnc(SCc2ccccc2)s1	SENP8 block-1 42 | SENP8 inh conf inactive
COC(=O)[C@@H](N)Cc1ccc(O)cc1	none (no result: SENP8 block-1, SENP1 inh)
N/C(Cc1ccc(Cl)cc1Cl)=N\OC(=O)c1ccccc1	none
Cc1ccc(S(=O)(=O)c2cc3ccccc3nc2N)cc1	none
CC(=O)Nc1cc2c(cc1Br)OCCO2	SENP8 block-1 47 | SENP8 inh conf inactive
Nc1cc(Cl)nc(N/N=C/c2ccccc2[N+](=O)[O-])n1	SENP8 block-1 52 | SENP8 inh conf inactive
COC(=O)c1ccc(CNC(=O)c2ccccc2C(=O)NCC2(CBr)OCCO2)cc1	none (no result: SENP7 inh, HSP90 inh, SENP8 block-2, SENP6 block)
CC(=O)Nc1ccc(NC(=O)CSc2ccc3nnc(-c4cccnc4)n3n2)cc1	none
COc1ccc(-c2csc(CCN3N=C(C)CC3=O)n2)cc1	SENP8 block-1 59 | SENP8 inh conf 62
Cc1cc(=O)[nH]c(N/N=C/C(C)c2ccccc2)n1 (stereo not given)	SENP8 block-1 47 | SENP8 inh conf inactive
Cc1nn(Cc2c(F)c(F)c(F)c(F)c2F)c(C)c1NC(=O)c1cccc(COc2ccc(Cl)cc2)c1	none
CCNC(=O)CSc1nnc(-c2ccccc2Br)n1-c1cccc(C(F)(F)F)c1	none
CCn1c2ccc(C)cc2c2nnc(NN)nc21	SENP8 block-1 69 | SENP8 inh conf inactive
COc1ccc(N2CC(C(=O)Nc3cccnc3)CC2=O)cc1 (stereo not given)	none
CCC1(C2=CCCCC2)C(=O)NC(=S)N=C1N (stereo not given)	none (no result: SENP7 inh, HSP90 inh, SENP8 block-2, SENP6 block)
O=C1c2ccccc2C(=O)c2c1ccc1c(=O)n(C3CCCCC3)[nH]c21	none
COc1cccc(C(=O)NC(=S)Nc2ccc(N3CCCC3)cc2)c1	none
O=C(c1ccc([N+](=O)[O-])o1)N1CCN(Cc2ccccc2)CC1	SENP8 block-1 42 | SENP8 inh conf inactive
COc1ccc(C(=O)COC(=O)c2sccc2C)cc1OC	none (no result: HSP90 inh)
CC1(C)C[C@H]2C3=CCC4[C@@]5(C)CC[C@H](O)[C@](C)(CO)C5CC[C@@]4(C)[C@]3(C)CC[C@@]2(C)[C@H](O)[C@@H]1O (stereo not given in full)	SENP8 block-1 40 (no result: HSP90 inh) | SENP8 inh conf inactive
CC(C)(C)N(Cc1ccccc1)C(=O)CN1C(=O)NC2(CCCCCC2)C1=O	none (no result: HSP90 inh)
O=C(CCN1CCN(c2ccccc2)CC1)N/N=C/c1ccc([N+](=O)[O-])o1	SENP8 block-1 55 | SENP8 inh conf inactive
COc1cccc(N=Nc2c(=O)[nH]n3c(=O)cc(C)[nH]c23)c1	SENP8 block-1 47.5 | SENP8 inh conf inactive
O=C(NC(=O)c1ccccc1)Nc1ccc(-c2cnco2)cc1	none
CCN1C(=C(C#N)C#N)C=Cc2ccccc21	none
Cc1nc(N2CCOCC2)nc(Oc2ccccc2F)c1[N+](=O)[O-]	SENP8 block-1 41 | SENP8 inh conf inactive
O=C(CCC(=O)N1CCc2ccccc2C1)N1CCN(S(=O)(=O)c2ccccc2)CC1	SENP8 block-1 43 | SENP8 inh conf 64
C/C(=N\NC(=O)c1[nH]c2c([N+](=O)[O-])cc(C)cc2c1-c1ccccc1)c1cccnc1	SENP8 block-1 60 | SENP8 inh conf inactive
CCNC(=O)NC(=O)C(C)Sc1nc2ccccc2c(=O)n1-c1cccnc1 (stereo not given)	none
Cc1cc(C)c(C)c(S(=O)(=O)NCc2ccc(C(=O)N3CCCCC3)cc2)c1C	SENP8 block-1 42 | SENP8 inh conf inactive
CC(=O)N1CCN(c2ccc(Oc3nnnn3-c3ccccc3)cc2)CC1	none
C[C@@H]1CN([C@H](C)CO)C(=O)CCCn2nncc2CO[C@H]1CN(C)Cc1cccc2c1OCCCO2	none (no result: SENP7 inh, HSP90 inh, SENP8 block-2, SENP6 block)
COc1ccccc1N1C(=O)C2C(c3ccc(F)cc3)NN(C(=O)c3ccc(C)cc3)C2C1=O (stereo not given)	SENP8 block-1 44 | SENP8 inh conf inactive
COc1ccccc1C(=O)N1CCN(S(=O)(=O)c2ccccc2)CC1	SENP8 block-1 46 | SENP8 inh conf inactive
O=C(Nc1ccc(N2CCCC2)cc1)c1ccccc1[N+](=O)[O-]	SENP8 block-1 35 | SENP8 inh conf inactive
CCOc1cc(NC2CS(=O)(=O)CC2O)c(OCC)cc1NC(=O)c1ccccc1 (stereo not given)	SENP8 block-1 44 | SENP8 inh conf inactive
O=C(NCCCN1CCCCCC1)C1CC(=O)N(CCc2ccccc2)C1 (stereo not given)	SENP8 block-1 56 | SENP8 inh conf inactive
CC(C)c1ccccc1NC(=O)CSc1n[nH]c(=O)n1C1CC1	none (no result: HSP90 inh)
CCOC(=O)c1ccc(NC(=O)c2cnccn2)cc1	none
CCOC(=O)N1CCN(C(=O)c2ccc(N3CCCC3=O)cc2)CC1	none
O=C(O)CCC1OC(=O)C(O)=C1c1ccccc1 (stereo not given)	SENP8 block-1 40 (no result: HSP90 inh) | SENP8 inh conf inactive
